Measured values as given in ChEMBL document CHEMBL1153736, “Application of ring-closing metathesis macrocyclization to the development of Tsg101-binding antagonists” (Bioorg Med Chem Lett, 2010).
Numbered stars: 1 amine (or outer) side, 2 acyl side, 3 side chain; on linkers, the order of the positions; unused ones are H or OH. Bridge positions count the residues as written; N and C are the ends. Square brackets hold non-standard residues; d marks the D form. Peptide text beside a SMILES is read from it. * marks the point of attachment. Fluorescein(5-NHCS) = O=C1OC2(c3ccc(O)cc3Oc3cc(O)ccc32)c2cc(NC(=S)*)ccc21; Gly(N-but-3-enyl) = O=C(CN(CCC=[*:3])[*:1])[*:2]; X3 = O=C(CN(CCCCCCC=[*:3])[*:1])[*:2]; X5 = O=C(CN(CCCCCC=[*:3])[*:1])[*:2]; X4 = O=C(CN(CCCCC=[*:3])[*:1])[*:2]; X1 = O=C(CN(CCCC=[*:3])[*:1])[*:2]; X2 = O=C(CN(CC=[*:3])[*:1])[*:2]; NAllylGly = C=CCNCC(=O)O; Ava = NCCCCC(=O)O

Experiments:
[1] = molecular target: T1, Tumor susceptibility gene 101 protein (Homo sapiens, UniProt Q99816); experiment: Binding affinity to ubiquitin E2 variant domain of human Tsg101 by fluorescent anisotropy
T1 sequence (Q99816 whole entry): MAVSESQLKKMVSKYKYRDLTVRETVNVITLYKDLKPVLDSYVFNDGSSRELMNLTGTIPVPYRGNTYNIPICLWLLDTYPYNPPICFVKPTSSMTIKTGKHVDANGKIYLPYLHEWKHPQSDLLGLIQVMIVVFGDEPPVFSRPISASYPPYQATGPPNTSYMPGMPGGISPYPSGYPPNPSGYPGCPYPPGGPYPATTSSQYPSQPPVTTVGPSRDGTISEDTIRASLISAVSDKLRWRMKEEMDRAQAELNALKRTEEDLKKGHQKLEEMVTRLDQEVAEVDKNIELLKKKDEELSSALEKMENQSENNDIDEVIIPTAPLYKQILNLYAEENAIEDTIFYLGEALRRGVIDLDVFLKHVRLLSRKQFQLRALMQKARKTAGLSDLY

HeLa = experiment: Cellular uptake in human HeLa cells assessed as fluorescence intensity by FACS analysis relative to control; assay type: ADME, cell-based; conditions: in the assay text read “fluorescence microscopy” for “FACS analysis”
Method in brief: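 Uptake of FITC-tagged peptide-peptoid hybrids was measured by fluorescence microscopy. The value is the average fluorescence intensity of treated cells, quantified from at least 20 cells taken from 4–6 fields, each field holding about 5 cells.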

Structure (SMILES)	Kd [1] [µM]	Drug uptake (HeLa) [%]
C[C@@H]1NC(=O)[C@H]([C@@H](C)O)NC(=O)[C@@H]2CCCN2C(=O)[C@H](CCC(=O)O)NC(=O)CN(C(=O)CCCCNC(=S)Nc2ccc3c(c2)C2(OC3=O)c3ccc(O)cc3Oc3cc(O)ccc32)CCC=CCN(CC(N)=O)C(=O)[C@H](CCC(=O)O)NC(=O)[C@@H]2CCCN2C(=O)[C@@H]2CCCN2C1=O	> 500	–
C[C@@H]1NC(=O)[C@H]([C@@H](C)O)NC(=O)[C@@H]2CCCN2C(=O)CN(C(=O)[C@@H]2CCCN2C(=O)CCCCNC(=S)Nc2ccc3c(c2)C2(OC3=O)c3ccc(O)cc3Oc3cc(O)ccc32)CCCC/C=C/CN(CC(=O)N[C@@H](CCC(=O)O)C(N)=O)C(=O)[C@@H]2CCCN2C(=O)[C@@H]2CCCN2C1=O ({Fluorescein(5-NHCS)-Ava}-P[X4]PTAPP[X2]E-NH2; staple (E) 2-8)	> 500	–
C[C@@H]1NC(=O)[C@H]([C@@H](C)O)NC(=O)[C@@H]2CCCN2C(=O)CN(C(=O)[C@@H]2CCCN2C(=O)CCCCNC(=S)Nc2ccc3c(c2)C2(OC3=O)c3ccc(O)cc3Oc3cc(O)ccc32)CCCCC/C=C\CN(CC(=O)N[C@@H](CCC(=O)O)C(N)=O)C(=O)[C@@H]2CCCN2C(=O)[C@@H]2CCCN2C1=O ({Fluorescein(5-NHCS)-Ava}-P[X5]PTAPP[X2]E-NH2; staple (Z) 2-8)	> 500	–
C[C@@H]1NC(=O)[C@H]([C@@H](C)O)NC(=O)[C@@H]2CCCN2C(=O)[C@H](CCC(=O)O)NC(=O)CN(C(=O)CCCCNC(=S)Nc2ccc3c(c2)C2(OC3=O)c3ccc(O)cc3Oc3cc(O)ccc32)C/C=C\CCCCCCN(CC(=O)N[C@@H](CCC(=O)O)C(N)=O)C(=O)[C@@H]2CCCN2C(=O)[C@@H]2CCCN2C1=O ({Fluorescein(5-NHCS)-Ava}-[X2]EPTAPP[X3]E-NH2; staple (Z) 1-8)	> 500	–
C[C@@H]1NC(=O)[C@H]([C@@H](C)O)NC(=O)[C@@H]2CCCN2C(=O)[C@H](CCC(=O)O)NC(=O)CN(C(=O)CCCCNC(=S)Nc2ccc3c(c2)C2(OC3=O)c3ccc(O)cc3Oc3cc(O)ccc32)CCCCC/C=C/CN(CC(=O)N[C@@H](CCC(=O)O)C(N)=O)C(=O)[C@@H]2CCCN2C(=O)[C@@H]2CCCN2C1=O ({Fluorescein(5-NHCS)-Ava}-[X5]EPTAPP[X2]E-NH2; staple (E) 1-8)	> 500	–

The remaining lines, values ahead:

Kd [1] [µM]	Drug uptake (HeLa) [%]	Structure (SMILES)
171	–	C[C@@H]1NC(=O)[C@H]([C@@H](C)O)NC(=O)[C@@H]2CCCN2C(=O)CN(C(=O)[C@@H]2CCCN2C(=O)CCCCNC(=S)Nc2ccc3c(c2)C2(OC3=O)c3ccc(O)cc3Oc3cc(O)ccc32)CC/C=C\CN(CC(=O)N[C@@H](CCC(=O)O)C(N)=O)C(=O)[C@@H]2CCCN2C(=O)[C@@H]2CCCN2C1=O ({Fluorescein(5-NHCS)-Ava}-P[Gly(N-but-3-enyl)]PTAPP[X2]E-NH2; staple (Z) 2-8)
590	74	C=CCN(CC(=O)N1CCC[C@H]1C(=O)N[C@H](C(=O)N[C@@H](C)C(=O)N1CCC[C@H]1C(=O)N1CCC[C@H]1C(=O)N(CC=C)CC(=O)N[C@@H](CCC(=O)O)C(N)=O)[C@@H](C)O)C(=O)[C@@H]1CCCN1C(=O)CCCCNC(=S)Nc1ccc2c(c1)C1(OC2=O)c2ccc(O)cc2Oc2cc(O)ccc21 ({Fluorescein(5-NHCS)-Ava}-P[NAllylGly]PTAPP[NAllylGly]E-NH2)
> 500	–	C[C@@H]1NC(=O)[C@H]([C@@H](C)O)NC(=O)[C@@H]2CCCN2C(=O)CN(C(=O)[C@@H]2CCCN2C(=O)CCCCNC(=S)Nc2ccc3c(c2)C2(OC3=O)c3ccc(O)cc3Oc3cc(O)ccc32)CCCC=CCN(CC(=O)N[C@@H](CCC(=O)O)C(N)=O)C(=O)[C@@H]2CCCN2C(=O)[C@@H]2CCCN2C1=O ({Fluorescein(5-NHCS)-Ava}-P[X1]PTAPP[X2]E-NH2; staple 2-8)
218	–	C[C@@H]1NC(=O)[C@H]([C@@H](C)O)NC(=O)[C@@H]2CCCN2C(=O)CN(C(=O)[C@@H]2CCCN2C(=O)CCCCNC(=S)Nc2ccc3c(c2)C2(OC3=O)c3ccc(O)cc3Oc3cc(O)ccc32)C/C=C\CN(CC(=O)N[C@@H](CCC(=O)O)C(N)=O)C(=O)[C@@H]2CCCN2C(=O)[C@@H]2CCCN2C1=O ({Fluorescein(5-NHCS)-Ava}-P[X2]PTAPP[X2]E-NH2; staple (Z) 2-8)
